The subject of assay [1] is Caenorhabditis elegans. As to the kind of experiment: Protection against mutant PABPN1-induced toxicity in transgenic Caenorhabditis elegans coexpressing nuclear GFP and PABPN1-A13 assessed as inhibition of deffective worm motility at 11.1 uM. It is filed as functional, organism-based. A digest of the protocol:
(§1)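 Worms were drug-treated from the synchronized L1 stage in OP-50.1 liquid culture. Day 3–5 adults were placed on a thin OP-50.1 lawn on NGM plates. Body bends (complete sinusoids) were counted immediately over 20 s. 60–100 worms were scored per dose, in three independent assays. Results are mean ± SEM versus untreated animals, checked by one-way ANOVA.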

Assay [2] deals with Caenorhabditis elegans. As to the kind of experiment: Protection against mutant PABPN1-induced toxicity in transgenic Caenorhabditis elegans coexpressing nuclear GFP and PABPN1-A13 assessed as inhibition of nuclear collapse at 11.1 uM. In kind it is functional, organism-based. A digest of the protocol:
(§2)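 Synchronized L1 worms were kept in OP-50.1 liquid culture with the drug. Nuclear GFP signals were counted at young adulthood under a ×10 fluorescence microscope. Percent rescue = ((test − control)/control) × 100, where a negative value means enhanced toxicity. At least 100 worms were scored per dose, in three independent assays. Comparison was by two-tailed Student's t-test.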

Assay [3] concerns Caenorhabditis elegans. As to the kind of experiment: Effect on nuclear integrity in transgenic Caenorhabditis elegans coexpressing nuclear GFP and normal PABPN1-A10. It is filed as functional, organism-based. In short, it runs like this:
as §2

For assay [4], the system named is Caenorhabditis elegans. As to the kind of experiment: Protection against mutant PABPN1-induced toxicity in transgenic Caenorhabditis elegans coexpressing nuclear GFP and PABPN1-A13 assessed as inhibition of nuclear collapse. In kind it is functional, organism-based. A digest of the protocol: (§3)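 Synchronized L1 transgenic worms incubated with drug in OP-50.1 liquid culture; nuclear GFP signals counted at young adulthood under 10x fluorescence microscopy. Percent rescue = ((test − control)/control) × 100, negative values indicating enhanced toxicity. At least 100 worms scored per dose, three independent assays; two-tailed Student's t-test unless stated otherwise.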

Assay [5] has as its target T1, NAD-dependent protein deacetylase sirtuin-1 (Homo sapiens, UniProt Q96EB6).
T1 sequence (Q96EB6 whole entry): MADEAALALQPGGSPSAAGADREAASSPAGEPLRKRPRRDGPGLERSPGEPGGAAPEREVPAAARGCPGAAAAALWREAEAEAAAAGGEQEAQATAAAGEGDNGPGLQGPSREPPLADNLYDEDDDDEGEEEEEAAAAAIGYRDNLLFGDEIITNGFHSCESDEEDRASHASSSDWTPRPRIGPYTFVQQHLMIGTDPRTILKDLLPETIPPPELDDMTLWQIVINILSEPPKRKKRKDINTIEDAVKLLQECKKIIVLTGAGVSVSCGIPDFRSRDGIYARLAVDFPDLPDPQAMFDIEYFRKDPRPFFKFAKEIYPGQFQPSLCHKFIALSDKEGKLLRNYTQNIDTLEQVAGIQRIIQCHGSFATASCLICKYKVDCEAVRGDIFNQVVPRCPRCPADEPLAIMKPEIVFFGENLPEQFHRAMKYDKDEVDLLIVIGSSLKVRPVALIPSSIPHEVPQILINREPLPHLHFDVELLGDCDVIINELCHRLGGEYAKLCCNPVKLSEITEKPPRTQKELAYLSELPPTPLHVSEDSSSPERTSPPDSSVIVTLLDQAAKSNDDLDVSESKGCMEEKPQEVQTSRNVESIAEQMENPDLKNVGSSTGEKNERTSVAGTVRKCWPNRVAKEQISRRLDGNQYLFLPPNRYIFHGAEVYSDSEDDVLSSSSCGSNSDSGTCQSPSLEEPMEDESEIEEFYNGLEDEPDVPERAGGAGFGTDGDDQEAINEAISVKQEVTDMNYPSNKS
As to the kind of experiment: Inhibition of human recombinant SIRT1 by Flour de Lys assay.

The test system of assay [6] is Caenorhabditis elegans. As to the kind of experiment: Protection against mutant PABPN1-induced toxicity in transgenic Caenorhabditis elegans coexpressing nuclear GFP and PABPN1-A13 assessed as nuclear GFP fluorescence level relative to untreated control. It is filed as functional. A digest of the protocol: as §3
In assay [7] the test system is Caenorhabditis elegans. As to the kind of experiment: Effect on nuclear integrity in transgenic Caenorhabditis elegans coexpressing nuclear GFP and normal PABPN1-A10 assessed as nuclear GFP fluorescence level relative to untreated control. It is filed as functional. A digest of the protocol: as §3
Assay [8] relates to Caenorhabditis elegans. As to the kind of experiment: Protection against mutant PABPN1-induced toxicity in transgenic Caenorhabditis elegans coexpressing nuclear GFP and PABPN1-A13 assessed as inhibition of deffective worm motility. It is filed as functional, organism-based. A digest of the protocol:
as §1

For assay [9], the system named is Caenorhabditis elegans. As to the kind of experiment: Reduction of PABPN1 expression in transgenic Caenorhabditis elegans coexpressing nuclear GFP and PABPN1-A13 by Q-RT-PCR. In kind it is functional, organism-based.
In assay [10] the test system is Caenorhabditis elegans. As to the kind of experiment: Protection against mutant PABPN1-induced toxicity in transgenic Caenorhabditis elegans coexpressing nuclear GFP and PABPN1-A13 assessed as inhibition of deffective worm motility at 33.3 uM. It is filed as functional, organism-based. A digest of the protocol:
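Drug-treated transgenic worms as day 3-5 adults placed on thin OP-50.1 lawn on NGM plates; body bends (complete sinusoids) counted immediately over 20 s. 60-100 worms per dose, three independent assays; mean ± SEM compared with untreated animals.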

Assay [11] concerns the target T2, NAD-dependent protein deacetylase sirtuin-2 (Homo sapiens, UniProt Q8IXJ6).
T2 sequence (Q8IXJ6 whole entry): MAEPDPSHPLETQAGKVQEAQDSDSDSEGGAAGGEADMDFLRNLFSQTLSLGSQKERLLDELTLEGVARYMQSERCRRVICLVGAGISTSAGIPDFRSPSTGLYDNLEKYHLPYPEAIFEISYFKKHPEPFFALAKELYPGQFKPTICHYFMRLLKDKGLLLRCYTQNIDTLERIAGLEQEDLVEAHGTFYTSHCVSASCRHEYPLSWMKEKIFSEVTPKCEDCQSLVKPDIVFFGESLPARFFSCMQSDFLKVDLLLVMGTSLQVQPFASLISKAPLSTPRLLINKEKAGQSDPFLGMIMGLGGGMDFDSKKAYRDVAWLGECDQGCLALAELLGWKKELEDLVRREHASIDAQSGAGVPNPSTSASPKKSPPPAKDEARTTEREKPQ
As to the kind of experiment: Inhibition of human recombinant SIRT2 by Flour de Lys assay.

The test system of assay [12] is Caenorhabditis elegans. As to the kind of experiment: Protection against mutant PABPN1-induced toxicity in transgenic Caenorhabditis elegans coexpressing nuclear GFP and PABPN1-A13 assessed as inhibition of nuclear collapse at 3.7 uM. In kind it is functional, organism-based. In short, it runs like this: as §2
In assay [13] the test system is Caenorhabditis elegans. As to the kind of experiment: Protection against mutant PABPN1-induced toxicity in transgenic Caenorhabditis elegans coexpressing nuclear GFP and PABPN1-A13 assessed as inhibition of deffective worm motility at 3.7 uM. In kind it is functional, organism-based. In short, it runs like this: as §1

pEC50, pIC50: −log10 of the molar value. Activity calls are given as the source filed them. No cut-off for these calls is given here.

These results are taken from ChEMBL document CHEMBL1159066 (J Med Chem, 2010).

In the case of `O=c1nc2oc3ccc4ccccc4c3cc-2c(=O)n1-c1ccccc1`, the result in the assay with Caenorhabditis elegans [1] and with Caenorhabditis elegans [2] was Active. For the same molecule, the result in the assay with Caenorhabditis elegans [3] was inactive.
Turning to `CC(C(=O)Nc1cccc(/N=C/c2c(O)ccc3ccccc23)c1)c1ccccc1` (stereo unspecified), the outcome in the assay with Caenorhabditis elegans [4] was Active. The result in the assay on Caenorhabditis elegans [3] was inactive.
In the case of `N#C/C(=C\c1ccc(-c2cc(Cl)ccc2Cl)o1)C(=O)Nc1cccc2ncccc12`, the figures for the Activity entry with Caenorhabditis elegans [4], in the assay with Caenorhabditis elegans [6] and in the assay with Caenorhabditis elegans [7] were “Dose-dependent effect”, 20% and 10%, respectively. The pIC50 in [5] is below 4.30.
In the case of `O=C1CCc2c(ccc3ccccc23)O1`, the result with Caenorhabditis elegans [4] and with Caenorhabditis elegans [8] was Active. Further, the result with Caenorhabditis elegans [9] and in the assay on Caenorhabditis elegans [3] was inactive.
Regarding `NC(=O)[C@H]1CCCc2c1[nH]c1ccc(Cl)cc21`, the outcome with Caenorhabditis elegans [4] and with Caenorhabditis elegans [10] was Active.
For the molecule `CC(NC(=O)c1cccc(/N=C/c2c(O)ccc3ccccc23)c1)c1ccccc1` (stereo unspecified), the pIC50 in assay [11] was 4.46.
For the molecule `CC(NC(=O)c1ccc(/N=C/c2c(O)ccc3ccccc23)cc1)c1ccccc1` (stereo unspecified), the result in the assay with Caenorhabditis elegans [4] was Active. The pIC50 was 4.52 in assay [11] and 4.32 in [5]. For the same molecule, the outcome in the assay on Caenorhabditis elegans [3] was inactive.
Regarding `O=c1nc2oc3ccccc3cc-2c(=O)[nH]1`, the outcome in the assay with Caenorhabditis elegans [12] and in the assay with Caenorhabditis elegans [13] was Active. In addition, the pIC50 was 3.61 in assay [11] and 5.28 in [5]. The outcome in the assay with Caenorhabditis elegans [3] was inactive.
In the case of `CC(NC(=O)c1ccccc1/N=C/c1c(O)ccc2ccccc12)c1ccccc1` (stereo unspecified), in the assay with Caenorhabditis elegans [4], the result was Active. Moreover, the outcome with Caenorhabditis elegans [3] was inactive.
In the case of `CC(NS(=O)(=O)c1ccc(/N=C/c2c(O)ccc3ccccc23)cc1)c1ccccc1` (stereo unspecified), the pIC50 in assay [11] was 4.65; in [5] it was 4.36. The pEC50 in the assay with Caenorhabditis elegans [8] was above 6.00. In addition, the Activity with Caenorhabditis elegans [6] is recorded as 10%. Further, the result with Caenorhabditis elegans [3] was inactive.
For `O=C1Oc2ccc3ccccc3c2CC1C(=O)c1ccccc1Cl` (stereo unspecified), the outcome in the assay with Caenorhabditis elegans [4] and in the assay with Caenorhabditis elegans [8] was Active. In addition, the pIC50 in assay [11] is 5.03; in assay [5], 4.05. Further, the outcome with Caenorhabditis elegans [9] and with Caenorhabditis elegans [3] was inactive.
As for `CC(CSc1cccc(/N=C/c2c(O)ccc3ccccc23)c1)c1ccccc1` (stereo unspecified), the result in the assay with Caenorhabditis elegans [4] was inactive. Besides, the pIC50 in assay [11] is 4.72; in [5], 4.39.
